# High-throughput results deposited in PubChem BioAssay by The Scripps Research Institute Molecular Screening Center.
# PRMT1 FP inh – PRMT1 methyltransferase inhibitors, primary screen, biochemical, fluorescence polarization; Protein arginine N-methyltransferase 1 (Homo sapiens), Q99873; recombinant PRMT1, activity-based probe fluorescence polarization; inhibition, % at 2.79 µM; 370,000 tested, 1.3% active; AID 652257, 2013;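 active = inhibition above about 21% made by adding two undisclosed values, limit read from the data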
# LEDGF integ inh – blockers of LEDGF/p75-dependent integrase strand transfer – biochemical, TR-FRET, high throughput, primary screen; HIV-1 integrase (with human LEDGF/p75); TR-FRET IN-LEDGF/p75 DNA integration, Eu/Cy5; inhibition, % at 3.7 µM; 370,000 tested, 0.64% active; AID 743269, 2014;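 active = inhibition above the screen-wide mean plus 3 SD, cut at about 13% in these data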;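 also: signal is the Cy5 over europium emission ratio at 671 and 618 nm; 0% = plate median of compound wells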
# RBBP9 inh – human RBBP9 inhibitors, primary screen, biochemical, fluorescence polarization, FP-Rh probe, HTS; Serine hydrolase RBBP9 (Homo sapiens), O75884; recombinant RBBP9; inhibition, % at 7.94 µM; 220,000 tested, 0.2% active;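 active = inhibition above the campaign mean of all tested compounds plus 3 SD, cut at about 14% in these data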;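 also: plate controls were DMSO wells with RBBP9 for no effect and wells lacking RBBP9 protein for full effect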
# Target sequence (O75884 whole entry, looked up): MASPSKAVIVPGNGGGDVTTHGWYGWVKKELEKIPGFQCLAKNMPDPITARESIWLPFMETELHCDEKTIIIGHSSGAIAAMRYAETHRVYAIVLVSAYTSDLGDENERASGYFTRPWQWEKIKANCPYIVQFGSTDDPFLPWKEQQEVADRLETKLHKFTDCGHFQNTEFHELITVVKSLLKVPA
#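 Test system: recombinant human RBBP9. Quantity: 2.5 µM RBBP9 dispensing solution, before mixing. Detection: FP readout at 525/598 nm. Reagent: Serine-hydrolase probe FP-Rh, 375 nM pre-mixing. Measure: % inhibition. Control set: DMSO-treated enzyme wells and wells lacking RBBP9. Buffer or medium: Tris-NaCl-Pluronic buffer, pH 8.0. Times: preincubation 30 min plus labeling 45 min at 25 °C.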
# ABHD5 PLIN5 PPI – ABHD5-PLIN5 interaction inhibitors, primary screen, cell lysate, split luciferase complementation, luminescence | 360,000 tested, 0.78% active | Perilipin-5 (Homo sapiens) + 1-acylglycerol-3-phosphate O-acyltransferase ABHD5 (Homo … | inhibition, % at 4 µM | Split G. princeps luciferase complementation, 4 h;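 active = inhibition above the mean inhibition across every tested compound plus 3 SD, cut at about 22% in these data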;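 also: 0% = DMSO only wells and the 100% control is not disclosed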
# UHRF1 MBD2 ctr – UHRF1 methylated DNA binding inhibitors, primary screen, counter-screen for MBD2 inhibitor project, biochemical, TR-FRET, human UHRF1, single concentration | E3 ubiquitin-protein ligase UHRF1 (Homo sapiens), Q96T88 | UHRF1 binding to methylated oligo | inhibition, % at 4.4 µM | 370,000 tested, 0.75% active; in the data active = inhibition above about 21%;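 also: UHRF1 SRA domain binding a hemimethylated CpG hairpin DNA probe; 0% = median of test compound wells and 100% = reference inhibitor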
# MBD2 DNA inh – inhibitors of MBD2 binding to methylated DNA, primary screen, biochemical, TR-FRET, DNA-binding domain, human; Methyl-CpG-binding domain protein 2 (Homo sapiens), Q9UBB5; MBD2 binding to methylated oligonucleotide; inhibition, % at 4.4 µM; 370,000 tested, 0.31% active; AID 686964, 2013; in the data active = inhibition above about 13%
# Target sequence (Q9UBB5 whole entry, looked up, the tested form may be a part): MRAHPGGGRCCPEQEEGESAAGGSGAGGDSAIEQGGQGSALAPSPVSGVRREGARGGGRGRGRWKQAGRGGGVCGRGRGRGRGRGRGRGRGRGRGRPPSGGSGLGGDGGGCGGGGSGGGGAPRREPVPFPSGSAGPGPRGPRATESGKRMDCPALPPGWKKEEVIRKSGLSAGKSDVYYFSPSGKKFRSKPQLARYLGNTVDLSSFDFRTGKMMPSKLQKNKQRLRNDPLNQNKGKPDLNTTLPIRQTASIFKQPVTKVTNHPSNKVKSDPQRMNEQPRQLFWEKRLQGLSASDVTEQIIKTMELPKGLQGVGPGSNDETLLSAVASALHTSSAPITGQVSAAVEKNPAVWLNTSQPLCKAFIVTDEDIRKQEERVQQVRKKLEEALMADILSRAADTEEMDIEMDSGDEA
# PRMT1 confirm – PRMT1 methyltransferase inhibitors, confirmation, biochemical, fluorescence polarization, triplicate. shares compounds with PRMT1 FP inh. recombinant His-PRMT1, activity-based probe fluorescence polarization. inhibition, % at 2.79 µM. 3,300 tested, 42% active. AID 687036, 2013;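 active = mean inhibition across replicates above the hit cutoff derived for the earlier primary screen, cut at about 22% in these data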
# Numbers without * were called inactive; x = no result given. Hits are enriched below; roughly 3.1% of the tested compounds scored in any of these assays.
SMILES,PRMT1 FP inh,LEDGF integ inh,RBBP9 inh,ABHD5 PLIN5 PPI,UHRF1 MBD2 ctr,MBD2 DNA inh,PRMT1 confirm
Cc1ccc(OC(=O)N(C)C[C@H]2OCc3cn(nn3)CCCC(=O)N([C@@H](C)CO)C[C@@H]2C)cc1,5,-3,x,x,1,3,x
O=C(NCC(F)(F)F)c1ccc(S(=O)(=O)N2CCN(C(=O)C3CCCO3)CC2)cc1 (stereo not drawn),70*,-2,x,-4,-1,3,1
Cc1cc(O)ccc1Nc1nc(-c2sc(N)nc2C)cs1,34*,6,6,-30,-4,-6,14
C1CSC2(N1)C1CC3CC2CC(C1)C31NCCS1 (stereo not drawn),63*,-1,-3,-30,4,7,45*
NC(=O)c1ccccc1NC(=O)CSC1=NCCS1,27*,-2,x,-20,0,-2,53*
COC(=O)C1=C(C)N(Cc2ccc(C(F)(F)F)cc2)C(=NCc2ccccc2C(F)(F)F)NC1c1ccccc1C(F)(F)F (stereo not drawn),3,2,x,x,1,-5,x
COC(=O)c1cc2c(c3c4ccccc4n(S(=O)(=O)c4ccc(C)cc4)c13)C(=O)N(CC(C)C)C2,1,0,x,x,-1,-5,x
O=C(CSc1nnc(-c2cccnc2)n1Cc1ccco1)N1c2ccccc2Sc2ccccc21,40*,7,-1,16,6,-3,16
O=C(Nc1cccc(F)c1)/C(=C/c1ccco1)NC(=O)c1ccco1,30*,4,x,9,-4,-6,6
CCOC(=O)c1ccc(N2C(=O)CC(N3CCC(O)(c4ccc(Cl)cc4)CC3)C2=O)cc1 (stereo not drawn),50*,1,-6,2,1,-3,17
Cc1ccc2nc(-c3ccco3)c(Cc3ccccc3C(F)(F)F)n2c1,33*,1,x,x,16,10,19
CC(C)(C)[C@H]1CCC(=O)N([C@H](CSc2ccccc2)Cc2ccccc2)CC1,-3,1,x,-8,-1,-6,x
COc1ccc(NC(=O)C(c2ccc(C(F)(F)F)cc2)n2c(=O)c(-c3ccco3)nc3ccccc32)cc1 (stereo not drawn),5,-4,x,12,-2,-1,x
Cc1cc(NC(=O)CSCC(=O)OCC(=O)c2cccc(Br)c2)no1,27*,0,x,-9,8,6,2
COc1ccccc1NC(=O)N1CCCC1,2,-3,-8,9,5,3,x
Cc1sc2nc(CSCC(=O)NC3(C#N)CCCCC3)[nH]c(=O)c2c1C,25*,-1,x,-2,1,6,5
Cn1c(=O)c2c([nH]c(=S)n2CCCc2ccccc2)n(C)c1=O,41*,2,x,-10,-4,-2,64*
COc1ccccc1NC(=O)CC(=O)c1cccc([N+](=O)[O-])c1,3,2,x,16,-2,-1,x
COc1ccc(N2C(=O)CC(N3CCCC4CCCCC43)C2=O)cc1 (stereo not drawn),53*,-1,-8,8,0,-2,3
CCCCCCCCN1C(=O)[C@@H](CC(=O)N2CCCC2)C[C@@]2(C(=O)OC)C1=C[C@H](C(C)(C)C)O[C@@H]2C,5,-4,x,x,2,0,x
O=C(CSc1ccc(Cl)cc1)N1CCN(c2ccc([N+](=O)[O-])cc2Cl)CC1,28*,0,-7,-8,2,1,0
CC(=O)Nc1ccc(SC[C@H](Cc2ccccc2)N2CCN(CCc3ccccc3)CCC2=O)cc1,29*,0,x,-3,1,4,42*
O=C(CSc1nnc(-c2cccnc2)n1-c1ccccc1)Nc1ccc2c(c1)OCCO2,-2,1,x,x,-2,-1,x
C[C@@H]1Cc2cc(O)cc(O)c2C(=O)O1,-4,1,x,x,-3,-10,x
CCc1ccc2[nH]c(=O)c(CN(CCN(C)C)C(=S)NCc3ccco3)cc2c1,33*,-2,2,-5,-3,4,2
SMILES,PRMT1 FP inh,LEDGF integ inh,RBBP9 inh,ABHD5 PLIN5 PPI,UHRF1 MBD2 ctr,MBD2 DNA inh,PRMT1 confirm
CC1=CC(=O)C(C2CCCCC2)=C/C1=N\OS(=O)(=O)c1ccccc1,51*,1,x,x,-1,-9,13
CN(NC(=S)Nc1ccc(OC(F)F)cc1)C(=S)Nc1ccc(OC(F)F)cc1,44*,-4,-4,-8,3,11,-2
COc1ccc(CCNC(=O)Nc2ccc3c(c2)[C@]2(CC(=O)N(CC(C)C)C2c2ccccc2)C(=O)N3C)cc1OC (stereo partly drawn),-5,9,x,x,12,11,x
CCc1c(-c2ccccc2Br)ncn1CCc1ccccc1OC,8,-2,x,x,-2,7,x
Cc1cccc(N2C(=O)CC(Sc3nc(-c4ccccc4)c4cc(Cl)ccc4n3)C2=O)c1 (stereo not drawn),3,-1,-7,2,6,-1,x
CCOC(=O)c1c(N2C(=O)CC(Sc3ccccc3C(=O)O)C2=O)sc2c1CCCC2 (stereo not drawn),53*,2,3,4,1,1,52*
COc1ccc(NC(=S)Nc2cccc(C(C)=O)c2)cc1OC,10,8,7,-15,-5,-10,x
CCN(CC)S(=O)(=O)c1cccc(-c2n[nH]c(=S)n2/N=C/c2ccc(OC)cc2)c1,59*,-2,-12,-12,1,4,30*
Cc1ccc(C(=O)N2CCC[C@@H]2C(=O)N2CCC[C@@H]2C(=O)NCc2ccccc2)cc1,2,1,x,x,5,2,x
Cc1cc(C)cc(N2C(=O)CC(Sc3nnnn3-c3ccccc3)C2=O)c1 (stereo not drawn),56*,-3,6,19,-4,-7,55*
O=C(CCNc1cccc(F)c1)c1cccc([N+](=O)[O-])c1,41*,-9,-2,-3,5,1,27*
CC(c1ccccc1)N1CC[C@H]2C=CC[C@@H](C(=O)Nc3cccc(Cl)c3)[C@H]2C1=O (stereo partly drawn),1,-1,x,x,3,2,x
C=CCOC(=O)N[C@H](c1ccc(-c2ccccc2)cc1)[C@H](C)/C=C/CC(=O)OC,-4,1,x,x,-1,-2,x
O=c1cc(-c2ccccc2)nc2cc(-c3ccco3)[nH]n12,30*,12,-7,-11,8,-4,-1
COc1ccc(-c2ccc3c(n2)CCCN3S(=O)(=O)c2ccc(C#N)cc2)cc1,45*,2,x,x,3,3,26*
Cc1ccc(/C=N/n2c(-c3cccs3)n[nH]c2=S)cc1,25*,-1,-9,-20,1,-4,13
O=C(O)/C=C/C(=O)Nc1ccccc1-c1ccccc1NC(=O)/C=C/C(=O)O,53*,5,-5,14,6,0,26*
O=C1NN(c2ccccc2)C(=O)/C1=C\c1ccc2c(c1)OCO2,-1,2,x,-7,-2,-1,x
